In ChEMBL document CHEMBL4428115, “Molecular docking studies, biological and toxicity evaluation of dihydroisoquinoline derivatives as potential anticancer agents” (Bioorg Med Chem, 2016):
Calls of active or inactive are those of the source. No cut-off for these calls is given here.

How the values were obtained:
[1] = test system: HL60/MX2; assay: Antiproliferative activity against human HL60/MX2 cells after 72 hrs by MTT assay; format: functional, cell-based; conditions: HL60/MX2, 72 h
Summary of the method: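 Leukemia cells seeded at 1 × 10^4 per well 24 h before adding compounds (0.01–1000 µg/mL from DMSO stock), exposed 72 h. MTT (5 mg/mL stock) added for 4 h, then DMF/SDS lysis mixture; absorbance at 570 nm read after 24 h. Triplicates per experiment, 3–5 repeats; IC50 calculated per experiment, reported as mean ± SD.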

[2] = test system: MCF10; assay: Antiproliferative activity against human MCF10 cells after 72 hrs by SRB assay; format: cell-based; conditions: MCF10, 72 h
Summary of the method: (§1)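 Adherent cells plated at 1 × 10^4 per well 24 h before treatment, then exposed 72 h to compounds diluted from 20 mg/mL DMSO stock (0.01–1000 µg/mL). Fixed in cold 50% TCA at 4°C for 1 h, stained with 0.4% sulforhodamine B, bound dye extracted with 10 mM Tris, OD at 540 nm. Triplicates, 3–5 experiments; IC50 per experiment, mean ± SD.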

[3] = test system: BALB/3T3; assay: Antiproliferative activity against mouse BALB/3T3 cells after 72 hrs by SRB assay; format: cell-based; conditions: BALB/3T3, 72 h; summary of the method: as §1
[4] = Selectivity index, ratio of IC50 for human MCF10 cells to IC50 for human MCF7 cells; format: toxicity; conditions: MCF10 cells versus MCF7 cells, read-out: Ratio IC50
Summary of the method: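 Selectivity index is the ratio of the IC50 for the normal line to the IC50 for the cancer line. Both IC50 values come from 72 h antiproliferative assays: SRB for adherent cells, MTT for HL-60.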

[5] = test system: K562; assay: Antiproliferative activity against human K562 cells; format: functional, cell-based
[6] = test system: HT-29; assay: Antiproliferative activity against human HT-29 cells at 290 uM; format: functional, cell-based
[7] = test system: PC-3; assay: Antiproliferative activity against human PC3 cells; format: functional, cell-based
[8] = Antiproliferative activity against human HCV29T cells; format: functional, cell-based
[9] = test system: LoVo; assay: Potency index, ratio of bestatin IC50 to compound IC50 for human LoVo cells; format: functional
[10] = Antioxidant activity assessed as ABTS free radical scavenging activity; format: functional
[11] = Antioxidant activity assessed as DPPH free radical scavenging activity; format: functional
[12] = Selectivity index, ratio of IC50 for mouse BALB/3T3 cells to IC50 for human K562 cells; format: toxicity; conditions: BALB/3T3 cells versus K562 cells, read-out: Ratio IC50
[13] = Selectivity index, ratio of IC50 for mouse BALB/3T3 cells to IC50 for human MV411 cells
[14] = Selectivity index, ratio of IC50 for mouse BALB/3T3 cells to IC50 for human LoVo cells; format: toxicity; conditions: BALB/3T3 cells versus LoVo cells, read-out: Ratio IC50
[15] = Selectivity index, ratio of IC50 for mouse BALB/3T3 cells to IC50 for human LNCAP cells; format: toxicity; conditions: BALB/3T3 cells versus LNCAP cells, read-out: Ratio IC50
[16] = Selectivity index, ratio of IC50 for mouse BALB/3T3 cells to IC50 for human LoVo/DX cells; format: toxicity; conditions: BALB/3T3 cells versus LoVo/DX cells, read-out: Ratio IC50
[17] = Selectivity index, ratio of IC50 for mouse BALB/3T3 cells to IC50 for human A498 cells
[18] = test system: HL-60; assay: Effect on cyclin A levels in human HL60 cells at 1 ug/ml after 72 hrs by Western-blot analysis; format: functional, cell-based
Summary of the method: (§2)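 HL-60 (2 × 10^5 cells/mL) treated 72 h at 1 µg/mL with DMSO control, then lysed in RIPA buffer with protease/phosphatase inhibitors. 100 µg protein resolved on 4–20% gels and transferred to nitrocellulose. Probed with rabbit primary antibody, fluorescein-linked anti-rabbit secondary, then anti-fluorescein–alkaline phosphatase with ECF substrate; fluorescence scanned. Densitometry normalized to actin, reported as fold change versus control.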

[19] = test system: HL-60; assay: Decrease in cyclin E expression in human HL60 cells at 1 ug/ml after 72 hrs by Western-blot analysis; format: functional, cell-based; summary of the method: as §2
[20] = test system: HL-60; assay: Increase in caspase 3/7 activation in human HL60 cells using Ac-DEVD-ACC as substrate at 3 ug/ml after 24 hrs by fluorescence assay relative to control; format: functional, cell-based
Summary of the method: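 HL-60 exposed 24 h to 3 µg/mL (DMSO control), lysed at 1.2 × 10^6 cells/mL in HEPES/sucrose/Triton lysis buffer pH 7.3 for 30 min at 4°C. Lysate added to DTT-containing reaction buffer with Ac-DEVD-ACC at 10 µM final (ex 360/em 460 nm). Fluorescence recorded 90 min at 37°C, normalized to Lowry protein, and expressed relative to untreated control; three experiments.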

[21] = test system: HL-60; assay: Effect on Bax expression in human HL60 cells at 1 ug/ml after 72 hrs by Western-blot analysis; format: functional, cell-based; summary of the method: as §2
[22] = test system: HL-60; assay: Effect on Bcl-2 expression in human HL60 cells at 1 ug/ml after 72 hrs by Western-blot analysis; format: functional, cell-based; summary of the method: as §2
[23] = test system: HL-60; assay: Induction of autophagy in human HL60 cells assessed as accumulation of LC3b-2 at 1 ug/ml after 72 hrs by Western-blot analysis; format: functional, cell-based; summary of the method: as §2
[24] = Toxicity in New Zealand albino rabbit assessed as acute skin irritation/corrosion at 0.5 g topically applied to shaved skin for 4 hrs measured 1 to 72 hrs post dose; design: species or system Oryctolagus cuniculus; conditions: in vivo, topical_or_ocular
Summary of the method: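 Test item applied under a protective band for 4 h to one rabbit first, then to two more animals to confirm or exclude irritation. Treated skin scored at 1, 24, 48 and 72 h after exposure, with daily morbidity and mortality checks. Animals euthanized after the observation period.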

[25] = Acute dermal toxicity in Wistar rat assessed as pathological changes at 2000 mg/kg topically applied to shaved dorsal skin as single dose for 24 hrs measured for 14 days; format: organism-based; conditions: in vivo, topical_or_ocular
Summary of the method: (§3)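 Wistar rats, 5 males and 5 females; single 2000 mg/kg bw dermal application to shaved dorsal skin (about 41 cm2 per male, 31 cm2 per female) for 24 h. General and detailed clinical observations daily over a 14-day observation period, then animals euthanized; treated skin examined for pathological changes.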

[26] = Acute toxicity in Wistar rat assessed as mortaliity topically applied to shaved dorsal skin as single dose for 24 hrs measured for 14 days; conditions: in vivo, topical or ocular; summary of the method: as §3
[27] = Acute toxicity in Balbc/cmdb mouse assessed as clinical signs at 300 mg/kg, po administered as single dose in first stage of experiment measured immediately post dose; format: organism-based; conditions: in vivo
Summary of the method: (§4)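 Acute toxic class method per OECD Guideline 423 / EU Method B.1 tris, run in three stages of three female Balbc/cmdb mice each. Fasted about 3 h, then given a single dose by metal stomach tube in DMSO at 0.5 mL/100 g bw. Stage doses were 300, 2000, then 2000 mg/kg bw. General and detailed clinical observations daily for 14 days; body weights recorded.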

[28] = Acute toxicity in Balbc/cmdb mouse assessed as clinical signs at 300 mg/kg, po administered as single dose in first stage of experiment measured for 14 days; format: organism-based; conditions: in vivo, 336 h; summary of the method: as §4
[29] = Acute toxicity in Balbc/cmdb mouse assessed as clinical signs at 2000 mg/kg, po administered as single dose in third stage of experiment measured immediately post dose; format: organism-based; conditions: in vivo; summary of the method: as §4
[30] = Acute toxicity in New Zealand albino rabbit assessed as conjunctiva at 0.068 g applied to conjunctival sac of eye measured 1 to 72 hrs post dose; design: species or system Oryctolagus cuniculus; conditions: in vivo, topical_or_ocular

Question: For CCOC(=O)C1(C(=O)OCC)Cc2cc(OCc3ccccc3)cc(OCc3ccccc3)c2C=N1, which IC50 [1] is on record?
Answer: 5.1 µM

Question: And the IC50 [2]?
Answer: 40.2 µM

Question: And the IC50 [3]?
Answer: 35.9 µM

Question: What about the selectivity ratio [4] of the same compound?
Answer: 4 to 8

Question: What about the IC50 [5] of the same compound?
Answer: 70 µM

Question: And the “growth inhibition (GI)” value [6]?
Answer: inactive

Question: What about the IC50 [7] of the same compound?
Answer: 4.2 µM

Question: What about the IC50 [8] of the same compound?
Answer: 8.8 µM

Question: What about the “Ratio IC50” value [9] of the same compound?
Answer: 212

Question: And the Activity [10]?
Answer: inactive

Question: And the IC50 [11]?
Answer: 1000 µM

Question: And the selectivity ratio [12]?
Answer: 0.5

Question: And the “Ratio IC50” value [13]?
Answer: 0.6

Question: What about the selectivity ratio [14] of the same compound?
Answer: 32.6

Question: And the selectivity ratio [15]?
Answer: 10.9

Question: And the selectivity ratio [16]?
Answer: 8.8

Question: What about the “Ratio IC50” value [17] of the same compound?
Answer: 2.7

Question: And the Activity [18]?
Answer: inactive

Question: What about the Activity [19] of the same compound?
Answer: Active

Question: And the Activity [20]?
Answer: Active

Question: What about the Activity [21] of the same compound?
Answer: inactive

Question: And the Activity [22]?
Answer: inactive

Question: And the Activity [23]?
Answer: inactive

Question: And the Activity [24]?
Answer: Non-Toxic

Question: And the Activity [25]?
Answer: Non-Toxic

Question: What about the LD50 at 14 days [26] of the same compound?
Answer: > 2000 mg/kg

Question: What about the Activity [27] of the same compound?
Answer: Toxic

Question: And the Activity [28]?
Answer: Non-Toxic

Question: What about the Activity [29] of the same compound?
Answer: Toxic

Question: What about the Activity [30] of the same compound?
Answer: Non-Toxic
